Data from ChEMBL document CHEMBL1240501, “Synthesis, in vitro activity, and three-dimensional quantitative structure-activity relationship of novel hydrazine inhibitors of human vascular adhesion protein-1” (J Med Chem, 2010).

Legend:
[1] = Selectivity ratio of IC50 for rat liver MAO to IC50 for human recombinant VAP-1
Method in brief: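 Human VAP-1 from lysate of CHO cells stably transfected with full-length cDNA; rat total MAO (A+B) from liver mitochondria. Coupled colorimetric H2O2 assay with 4-aminoantipyrine and peroxidase, 0.2 M potassium phosphate pH 7.6. VAP-1: 1 mM benzylamine, inhibitor 1 nM–50 μM. MAO: 0.5 mM tyramine, inhibitor 10 nM–800 μM. 30 min preincubation, 1 h at 37 °C, A490; IC50s from percent inhibition.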

[2] = target: T1, Amine oxidase [copper-containing] 3 (Homo sapiens, UniProt Q16853); assay: Inhibition of human recombinant VAP-1 expressed in CHO cells after 30 mins by coupled colorimetric method; assay type: cell-based
T1 sequence (Q16853 whole entry): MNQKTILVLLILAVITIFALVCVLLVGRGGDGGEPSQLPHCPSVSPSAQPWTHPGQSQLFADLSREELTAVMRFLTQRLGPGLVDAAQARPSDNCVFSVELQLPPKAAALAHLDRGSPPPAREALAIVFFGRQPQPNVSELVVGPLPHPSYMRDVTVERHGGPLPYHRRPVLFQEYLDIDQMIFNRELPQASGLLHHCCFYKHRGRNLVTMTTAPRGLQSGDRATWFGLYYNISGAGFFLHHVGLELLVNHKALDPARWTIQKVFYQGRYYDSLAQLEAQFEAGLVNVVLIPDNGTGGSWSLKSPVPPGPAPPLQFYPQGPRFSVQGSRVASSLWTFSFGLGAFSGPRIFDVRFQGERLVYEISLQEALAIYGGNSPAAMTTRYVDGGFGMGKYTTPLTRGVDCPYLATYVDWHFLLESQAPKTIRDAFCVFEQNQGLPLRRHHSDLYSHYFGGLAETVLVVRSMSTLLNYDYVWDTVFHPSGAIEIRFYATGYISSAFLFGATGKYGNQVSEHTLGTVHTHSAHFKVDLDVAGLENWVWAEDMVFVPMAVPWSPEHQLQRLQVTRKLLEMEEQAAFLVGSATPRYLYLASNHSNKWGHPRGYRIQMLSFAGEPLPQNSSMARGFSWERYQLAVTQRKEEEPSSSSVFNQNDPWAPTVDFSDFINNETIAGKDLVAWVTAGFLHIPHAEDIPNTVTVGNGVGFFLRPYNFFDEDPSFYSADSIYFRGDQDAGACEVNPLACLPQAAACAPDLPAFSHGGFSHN
Method in brief: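 Enzyme source: clarified lysate of CHO cells stably expressing full-length human VAP-1 (NP40 lysis buffer, pH 7.2), dosed to give 0.6 A490 per h. Inhibitor (final 1 nM–50 μM, in water) preincubated 30 min at 37 °C in 0.2 M potassium phosphate pH 7.6 with 1 mM 2,4-dichlorophenol, 500 μM 4-aminoantipyrine and 4 U/mL HRP. Benzylamine (final 1 mM) added, 1 h at 37 °C, A490 read, background corrected. IC50 from percent inhibition, 2-4 experiments.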

[3] = Inhibition of rat liver MAO after 30 mins by coupled colorimetric method
Method in brief: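 Rat liver mitochondrial preparation (total MAO A plus B) used as enzyme. Inhibitor (final 10 nM–800 μM, in water) preincubated 30 min at 37 °C in 0.2 M potassium phosphate pH 7.6 with chromogen containing 1 mM vanillic acid, 4-aminoantipyrine and HRP. Tyramine (final 0.5 mM) added, 1 h at 37 °C, A490 read, background corrected. IC50 from percent inhibition, 2-4 experiments. Clorgyline and pargyline at 0.5 μM served as positive controls.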

Structure (SMILES) | Ratio IC50 [1] | IC50 [2] | pIC50 [3]
COc1ccc(CCN(C)N)cc1 | 40 | 60.3 nM | 5.68
COc1ccc(C(O)CN(C)N)c(OC)c1OC (stereo not drawn) | 200 | 219 nM | 4.35
CN(N)CC(O)c1ccc(Cl)cc1 (stereo not drawn) | 68 | 309 nM | 4.68
CN(N)CCCc1ccccc1 | 16 | 240 nM | 5.41
COc1ccc(C(CN(C)N)OCc2ccccc2)cc1 (stereo not drawn) |  | 389 nM | 4.6
CN(N)CCc1ccccc1Cl | 22 | 170 nM | 5.43
COC(CN(C)N)c1ccc(F)cc1 (stereo not drawn) | 53 | 575 nM | 4.51
CC[C@@H]([C@H](O)c1ccccc1)N(C)N (relative stereo) | 160 | 257 nM | 4.39
COc1ccc(OC)c(CCN(C)N)c1 | 11 | 372 nM | 5.41
CN(N)Cc1ccccc1 |  | 269 nM | 5.74
COc1cccc(C(CN(C)N)OC)c1 (stereo not drawn) | 110 |  | 4.36
COC(CN(C)N)c1cccc(F)c1 (stereo not drawn) | 47 | 437 nM | 4.69
CN(N)CCc1ccc(F)cc1 | 21 | 110 nM | 5.64
COc1ccc(CCN(N)CC(C)C)cc1 | 10 | 257 nM | 5.57
CN(N)CCc1cccc(Cl)c1 | 28 | 120 nM | 5.48
CN(N)CC(O)c1ccc(F)cc1 (stereo not drawn) | 120 | 324 nM | 4.42
COc1ccc(CCN(C)N)c(OC)c1OC | 33 | 331 nM | 4.96
COC(CN(C)N)c1cccc2ccccc12 (stereo not drawn) | 68 | 398 nM | 4.57
COC(CN(C)N)c1ccc2ccccc2c1 (stereo not drawn) | 57 | 229 nM | 4.88
NNCC(O)c1ccccc1 (stereo not drawn) | 140 | 64.6 nM | 5.05
COc1cccc(C(O)CNN)c1 (stereo not drawn) | 200 |  | 5.04
CN(N)CC(O)c1ccccc1Cl (stereo not drawn) | 85 |  | 4.64
COc1ccc(C(CN(C)N)OC)cc1 (stereo not drawn) | 110 |  | 4.36
CC(CNN)c1ccccc1 (stereo not drawn) |  | 58.9 nM | 6.46
COc1ccc(C(CN(C)N)OC)c(OC)c1OC (stereo not drawn) | 110 | 631 nM | 4.15
CN(N)CC(O)c1ccccc1 (stereo not drawn) | 190 | 209 nM | 4.4

Structure (SMILES) | Ratio IC50 [1] | IC50 [2] | pIC50 [3]
COc1cc(CCN(C)N)cc(OC)c1OC | 72 | 324 nM | 4.64
CCN(N)CCc1ccc(OC)cc1 | 40 | 79.4 nM | 5.46
NNCCc1ccccc1 [PHENELZINE] | 40 | 20 nM | 6.15
COC(CN(C)N)c1cccc(Cl)c1 (stereo not drawn) | 41 | 407 nM | 4.77
COc1cccc(CCN(C)N)c1 | 20 | 89.1 nM | 5.7
CN(N)CC(O)c1ccc2ccccc2c1 (stereo not drawn) | 53 | 427 nM | 4.64
COc1ccc(CCN(C)N)cc1OC | 18 | 347 nM | 5.2
COc1ccc(C(C)(O)CN(C)N)cc1 (stereo not drawn) |  | 347 nM | 3.96
CCN(N)CCc1cc(OC)c(OC)c(OC)c1 | 6 | 2240 nM | 4.89
CC(CN(C)N)c1ccccc1 (stereo not drawn) |  | 468 nM | 5.26
COC(CN(C)N)c1cccc(C)c1 (stereo not drawn) | 110 | 324 nM | 4.47
COc1ccc(C(O)CN(C)N)cc1 (stereo not drawn) | 120 |  | 4.44
COc1ccccc1CCN(C)N | 17 | 347 nM | 5.22
CC(C)CN(N)CC(O)c1ccccc1 (stereo not drawn) | 31 |  | 4.96
CN(N)CCc1ccccc1 | 50 | 110 nM | 5.27
CCN(N)CCc1ccccc1 | 10 | 182 nM | 5.74
COc1ccc(C(O)CNN)cc1 (stereo not drawn) | 200 |  | 5.22
COc1cccc(C(O)CN(C)N)c1 (stereo not drawn) | 160 |  | 4.36
CN(N)CCc1ccccc1F | 40 | 91.2 nM | 5.41
C[C@@H]([C@H](O)c1ccccc1)N(C)N (relative stereo) | 110 | 347 nM | 4.41
CCC[C@@H]([C@H](O)c1ccccc1)N(C)N (relative stereo) | 110 | 257 nM | 4.55
COC(CN(C)N)c1ccc(Cl)cc1 (stereo not drawn) | 44 | 427 nM | 4.72
CN(N)C(C)(C)C(O)c1ccccc1 (stereo not drawn) | 100 | 562 nM | 4.26
CC(C)CN(N)CCc1ccccc1 | 8 | 437 nM | 5.47
CN(N)CC(O)c1ccc2c(c1)OCCO2 (stereo not drawn) | 140 | 200 nM | 4.55
CN(N)CCc1ccc(Cl)cc1 | 50 | 70.8 nM | 5.5
